Test results published in ChEMBL document CHEMBL1765073, “Synthesis and structure-activity relationship studies of urea-containing pyrazoles as dual inhibitors of cyclooxygenase-2 and soluble epoxide hydrolase” (J Med Chem, 2011).
Active and inactive are the calls of the source. The rule behind the calls is not given here.

Experiments:
[1] = molecular target: T1, Prostaglandin G/H synthase 1 (Ovis aries) (UniProt P05979); assay: Inhibition of ovine COX-1 at 100 uM after 2 mins by fluorescence assay
T1 sequence (whole entry): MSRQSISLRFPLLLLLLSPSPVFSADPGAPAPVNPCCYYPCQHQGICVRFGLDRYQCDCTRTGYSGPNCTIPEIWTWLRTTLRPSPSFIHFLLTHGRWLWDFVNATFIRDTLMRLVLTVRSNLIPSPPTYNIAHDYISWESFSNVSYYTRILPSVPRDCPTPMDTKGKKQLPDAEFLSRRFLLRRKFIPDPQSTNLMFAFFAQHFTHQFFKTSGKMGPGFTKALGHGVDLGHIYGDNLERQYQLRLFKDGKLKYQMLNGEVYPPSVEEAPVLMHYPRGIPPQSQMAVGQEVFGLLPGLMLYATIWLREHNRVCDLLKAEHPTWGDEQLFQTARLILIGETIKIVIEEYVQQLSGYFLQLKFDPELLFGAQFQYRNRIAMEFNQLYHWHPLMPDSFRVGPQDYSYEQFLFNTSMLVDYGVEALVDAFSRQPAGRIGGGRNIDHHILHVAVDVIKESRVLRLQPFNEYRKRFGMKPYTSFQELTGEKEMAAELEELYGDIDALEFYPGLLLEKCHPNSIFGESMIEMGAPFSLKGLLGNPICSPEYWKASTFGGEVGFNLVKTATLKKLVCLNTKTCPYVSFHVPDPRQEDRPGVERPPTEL
How it was run: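 Ovine COX-1 was tested in a fluorescent kit assay in 100 mM Tris-HCl, pH 8.0, with heme and ADHP substrate. Inhibitor was added at a final 100 µM, then the reaction was started with arachidonic acid for 2 min at room temperature. Resorufin was read at ex 535/em 590 nm, and % inhibition was taken against a no-inhibitor control.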

Rattus norvegicus [2] = assay: Antiallodynic activity in Sprague-Dawley rat von Frey hair mechanically-stimulated inflammatory pain model assessed as reversal of LPS-induced decrease in paw withdrawal latency at 10 mg/kg, sc administered 60 mins before LPS challenge
[3] = molecular target: T2, Polyunsaturated fatty acid 5-lipoxygenase (Homo sapiens) (UniProt P09917); assay: Inhibition of human 5-lipoxygenase at 10 uM
T2 sequence (whole entry): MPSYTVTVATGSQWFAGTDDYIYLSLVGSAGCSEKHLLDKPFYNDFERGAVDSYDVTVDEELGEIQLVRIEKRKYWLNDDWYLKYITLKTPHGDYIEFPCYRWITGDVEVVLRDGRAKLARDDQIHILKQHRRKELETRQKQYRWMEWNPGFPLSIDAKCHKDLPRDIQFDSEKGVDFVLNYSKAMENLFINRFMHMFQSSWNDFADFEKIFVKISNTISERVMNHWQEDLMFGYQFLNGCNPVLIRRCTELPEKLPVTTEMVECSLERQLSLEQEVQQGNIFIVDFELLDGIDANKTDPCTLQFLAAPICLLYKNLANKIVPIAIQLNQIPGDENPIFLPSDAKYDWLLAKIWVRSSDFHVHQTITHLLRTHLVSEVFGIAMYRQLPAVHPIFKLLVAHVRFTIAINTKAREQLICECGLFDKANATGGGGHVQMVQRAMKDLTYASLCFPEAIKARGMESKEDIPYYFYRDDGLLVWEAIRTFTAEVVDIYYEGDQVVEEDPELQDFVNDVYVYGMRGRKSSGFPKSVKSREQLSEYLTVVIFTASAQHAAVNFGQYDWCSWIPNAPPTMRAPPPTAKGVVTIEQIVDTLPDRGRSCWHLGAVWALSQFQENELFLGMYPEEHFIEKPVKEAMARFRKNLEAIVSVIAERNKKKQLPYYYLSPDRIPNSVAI

[4] = Half life in Sprague-Dawley rat at 1 mg/kg, po; assay type: ADME, organism-based; parameters: dose 1 mg/kg, route oral; details: in vivo
How it was run: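 Male Sprague-Dawley rats (8 weeks, 250–300 g, n = 4) were dosed orally at 1 mg/kg in oleic-ester-rich triglyceride with 10% PEG 400. Tail-vein blood (10 µL) was taken at 0–24 h, mixed with water and stored at −80 °C. Drug was quantified by LC/MS/MS, and t1/2 came from non-compartmental analysis of each rat.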

Rattus norvegicus [5] = assay: Toxicity in Sprague-Dawley rat von Frey hair mechanically-stimulated […] pain model assessed as acute observable symptoms of toxicity at 10 mg/kg, sc after 9 hrs; assay type: organism-based; parameters: dose 10 mg/kg, route subcutaneous; details: in vivo
How it was run: (§1)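 Male Sprague-Dawley rats treated s.c. (10 mg/kg, PEG400 vehicle) in the LPS von Frey study were observed over nine hours on the test day. Animals were checked for behavioral changes and for acute signs such as lacrimation, porphyrin exudation, frozen or hunched posture, gasping or chattering.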

U-937 = assay: Cytotoxicity against human U937 cells; assay type: cell-based
Rattus norvegicus [6] = assay: Toxicity in Sprague-Dawley rat von Frey hair mechanically-stimulated […] pain model assessed as overt signs of behavioral changes at 10 mg/kg, sc after 9 hrs; assay type: organism-based; parameters: dose 10 mg/kg, route subcutaneous; details: in vivo; how it was run: as §1

Row | Structure (SMILES) | inhibition [1] [%] | further results
1 | CS(=O)(=O)c1ccc(-n2nc(CCCNC(=O)Nc3cccc(C(F)(F)F)c3)cc2-c2ccccc2)cc1 | 6 | –
2 | CS(=O)(=O)c1ccc(-n2nc(CNC(=O)Nc3cccc(C(F)(F)F)c3)cc2-c2ccccc2)cc1 | 8 | –
3 | NS(=O)(=O)c1ccc(-n2nc(CCCNC(=O)Nc3cccc(C(F)(F)F)c3)cc2-c2ccccc2)cc1 | 27 | –
4 | NS(=O)(=O)c1ccc(-n2nc(CCCNC(=O)NC34CC5CC(CC(C5)C3)C4)cc2-c2ccccc2)cc1 | 7 | –
5 | CS(=O)(=O)c1ccc(-n2nc(CNC(=O)NC3CCCCCC3)cc2-c2ccccc2)cc1 | 3 | –
6 | Cc1ccc(-c2cc(C(F)(F)F)nn2-c2ccc(S(N)(=O)=O)cc2)cc1 | – | Activity (Rattus norvegicus [2]): Active; inhibition [3]: 80%
7 | NS(=O)(=O)c1ccc(-n2nc(CCCNC(=O)Nc3ccccc3)cc2-c2ccccc2)cc1 | 16 | –
8 | NS(=O)(=O)c1ccc(-n2nc(CCNC(=O)Nc3cccc(C(F)(F)F)c3)cc2-c2ccccc2)cc1 | 22 | –
9 | NS(=O)(=O)c1ccc(-n2nc(NC(=O)Nc3cccc(C(F)(F)F)c3)cc2-c2ccccc2)cc1 | 34 | –
10 | Cc1ccc(-c2cc(CCCNC(=O)Nc3cccc(C(F)(F)F)c3)nn2-c2ccc(S(N)(=O)=O)cc2)cc1 | 12 | –
11 | CS(=O)(=O)c1ccc(-n2nc(CNC(=O)NC34CC5CC(CC(C5)C3)C4)cc2-c2ccccc2)cc1 | 13 | –
12 | CC(C)c1cccc(C(C)C)c1NC(=O)NCCCc1cc(-c2ccccc2)n(-c2ccc(S(N)(=O)=O)cc2)n1 | 6 | –
13 | CC(C)(C)c1cc(CNC(=O)Nc2cccc(C(F)(F)F)c2)nn1-c1ccc(S(C)(=O)=O)cc1 | 2 | –
14 | O=C(NC12CC3CC(CC(C3)C1)C2)N[C@H]1CC[C@H](Oc2ccc(C(=O)O)cc2)CC1 | 25 | Activity (Rattus norvegicus [2]): Active

Second part, led by results:

Row | inhibition [1] [%] | Structure (SMILES) | further results
15 | 11 | CS(=O)(=O)c1ccc(-n2nc(CNC(=O)Nc3ccc(C(F)(F)F)cc3)cc2-c2ccccc2)cc1 | –
16 | 15 | NS(=O)(=O)c1ccc(-n2nc(CCCNC(=O)Nc3ccc(Cl)cc3)cc2-c2ccccc2)cc1 | –
17 | 10 | NS(=O)(=O)c1ccc(-n2nc(CCCNC(=O)NC3CCCCCC3)cc2-c2ccccc2)cc1 | –
18 | 14 | NS(=O)(=O)c1ccc(-n2nc(CCCNC(=O)Nc3ccc(OC(F)(F)F)cc3)cc2-c2ccccc2)cc1 | half-life [4]: 12 h
19 | 17 | NS(=O)(=O)c1ccc(-n2nc(CNC(=O)Nc3cccc(C(F)(F)F)c3)cc2-c2ccccc2)cc1 | –
20 | 10 | CS(=O)(=O)c1ccc(-n2nc(CNC(=O)Nc3ccc(OC(F)(F)F)cc3)cc2-c2ccccc2)cc1 | –
21 | 23 | NS(=O)(=O)c1ccc(-n2nc(CCCNC(=O)Nc3ccc(C(F)(F)F)cc3)cc2-c2ccccc2)cc1 | Activity (Rattus norvegicus [5]): Non-toxic; Activity (Rattus norvegicus [2]): Active; Activity (U-937): Non-toxic; inhibition [3]: 83%; Activity (Rattus norvegicus [6]): Non-toxic
